The source of these data is ChEMBL document CHEMBL1177875, “Antitumor activity of (-)-alpha-bisabolol-based thiosemicarbazones against human tumor cell lines” (2010).

Each structure is given as a SMILES string.

What all share (type): functional
Test [1] has as its system UACC-62. Put plainly: Cytotoxicity against human UACC62 cells by sulforhodamine B assay. The gist of the method:
(§1)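 Growth of the human tumor cell line was read colorimetrically with sulforhodamine B, following the NCI standard protocol, with doxorubicin as positive control. Compounds were tested at four concentrations in 10-fold dilutions (0.25 to 250). Dose-response curves gave GI50 (the concentration for 50% growth inhibition), TGI (total growth inhibition) and LC50 (50% cell death).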
On the technique in general: The SRB assay estimates cell density from bound dye.

Test [2] deals with MCF7. As to the kind of experiment: Cytotoxicity against human MCF7 cells by sulforhodamine B assay. As to conditions: for CC50: read-out: LC50 (the source's name). The gist of the method: as §1
Test [3] in a line: Cytotoxicity against human NCI/ADR cells by sulforhodamine B assay. As to conditions: NCI/ADR-RES; for CC50: read-out: LC50 (the source's name). The gist of the method: as §1
Test [4] concerns NCI-H460. Put plainly: Cytotoxicity against human NCI-H460 cells by sulforhodamine B assay. As to conditions: for CC50: read-out: LC50 (the source's name). In short, it runs like this:
as §1

Test [5] can be described thus: Cytotoxicity against human PCO3 cells by sulforhodamine B assay. The conditions noted are these: for CC50: read-out: LC50 (the source's name). In short, it runs like this:
as §1

Test [6] relates to OVCAR-3. Put plainly: Cytotoxicity against human OVCAR-3 cells by sulforhodamine B assay. As to conditions: for CC50: read-out: LC50 (the source's name). In short, it runs like this:
as §1

Test [7] has as its system HT-29. Put plainly: Cytotoxicity against human HT-29 cells by sulforhodamine B assay. As to conditions: for CC50: read-out: LC50 (the source's name). The gist of the method:
as §1

Test [8] has as its system K562. As to the kind of experiment: Cytotoxicity against human K562 cells by sulforhodamine B assay. As to conditions: for CC50: read-out: LC50 (the source's name). The gist of the method: as §1

`CC1=CC[C@@H]([C@@](C)(O)CCCC(C)(C)NC(=S)N/N=C\c2cccc(Cl)c2)CC1`: the concentration for 50% growth inhibition (GI50) worked out at 7.81 µM in test [1]; 7.35 µM in test [2]; 7.35 µM in test [3]; 44.3 µM in test [4]; 11.2 µM in test [5]; 8.27 µM in test [6]. Further, the values for the GI50 in test [7] and in test [8] were 6.89 µM and 0.03 µM, respectively. Besides, the LC50 (50% cell kill) in test [1] is 42.7 µM. Besides, the TGI was 18.1 µM in test [1]; 19.5 µM in test [2]; 31.9 µM in test [3]; more than 100 µM in test [4]; 37.8 µM in test [5]; 26.5 µM in test [6]. For the same molecule, the TGI in test [7] is 16.5 µM; in test [8], 1.06 µM. In addition, the CC50 was 45.9 µM in test [2]; more than 100 µM in test [3]; more than 100 µM in test [4]; 57 µM in test [5]; 48 µM in test [6]; 45.9 µM in test [7]. Besides, the CC50 in test [8] was 56.3 µM.

In the case of `CC1=CC[C@@H]([C@@](C)(O)CCCC(C)(C)NC(=S)N/N=C\c2ccccc2)CC1`, the GI50 was determined as 12.7 µM in test [1]; 7.72 µM in test [2]; 6.97 µM in test [3]; 38.4 µM in test [4]; 8.47 µM in test [5]; 6.97 µM in test [6]. For the same molecule, the GI50 came to 9.96 µM in test [7] and 0.13 µM in test [8]. The molecule further returned an LC50 (50% cell kill) in test [1] of 48.4 µM. Moreover, the TGI in test [1] was 43.8 µM; in test [2], 28.7 µM; in test [3], 23.8 µM; in test [4] it was more than 100 µM; in test [5] it was 36.2 µM; in test [6], 12.9 µM. The TGI in test [7] turned out to be 36.5 µM; in test [8], 20.9 µM. Besides, the CC50 is 60.4 µM in test [2]; 59.9 µM in test [3]; more than 100 µM in test [4]; more than 100 µM in test [5]; 43.6 µM in test [6]; 57.4 µM in test [7]. Also, in test [8], the CC50 is more than 100 µM.

Regarding `CC1=CC[C@@H]([C@@](C)(O)CCCC(C)(C)NC(=S)N/N=C\c2ccc(C)cc2)CC1`, the concentration for 50% growth inhibition (GI50) amounted to 11.6 µM in test [1]; 7.23 µM in test [2]; 6.51 µM in test [3]; 10.1 µM in test [4]; 6.75 µM in test [5]; 6.02 µM in test [6]. In addition, the GI50 in test [7] turned out to be 10.4 µM; in test [8], 0.14 µM. This molecule registered an LC50 (50% cell kill) in test [1] of 52.3 µM. The TGI was 39 µM in test [1]; more than 100 µM in test [2]; 30.5 µM in test [3]; more than 100 µM in test [4]; 45.7 µM in test [5]; 11.8 µM in test [6]. Also, the TGI in test [7] was 80.4 µM; in test [8], 7.95 µM. For the same molecule, the CC50 in test [2] was more than 100 µM; in test [3] it was more than 100 µM; in test [4] it was more than 100 µM; in test [5], more than 100 µM; in test [6] it was 45.3 µM; in test [7], more than 100 µM. Besides, the CC50 in test [8] is more than 100 µM.

`CC1=CC[C@@H]([C@@](C)(O)CCCC(C)(C)NC(=S)N/N=C\c2ccccc2Cl)CC1`: the GI50 in test [1] is 53.3 µM; in test [2], 31.2 µM; in test [3], more than 100 µM; in test [4], 24.6 µM; in test [5], 18.8 µM; in test [6] it was 42 µM. Further, the GI50 amounted to 23.7 µM in test [7] and 0.15 µM in test [8]. For the same molecule, in test [1], the LC50 (50% cell kill) was more than 100 µM. Also, the TGI in test [1], in test [2], in test [3], in test [4], in test [5] and in test [6] was more than 100 µM throughout. Also, the TGI is more than 100 µM in test [7] and 4.11 µM in test [8]. The CC50 in test [2], in test [3], in test [4], in test [5], in test [6] and in test [7] was more than 100 µM in each case. Moreover, in test [8], the CC50 is 8.5 µM.

Consider `CC(C)=CCC[C@](C)(O)[C@@H]1CC=C(C)CC1` [LEVOMENOL], for which the GI50 in test [1], in test [2], in test [3], in test [4], in test [5] and in test [6] was more than 100 µM in each case. For the same molecule, the values for the GI50 in test [7] and in test [8] were more than 100 µM and 6.37 µM, respectively. In addition, the TGI in test [1], in test [2], in test [3], in test [4], in test [5] and in test [6] was more than 100 µM throughout. For the same molecule, the TGI in test [7] and in test [8] was more than 100 µM in each case. The CC50 in test [2], in test [3], in test [4], in test [5], in test [6] and in test [7] was more than 100 µM throughout. The CC50 in test [8] is more than 100 µM.

As to `CC1=CC[C@@H]([C@@](C)(O)CCCC(C)(C)NC(=S)N/N=C\c2cccc([N+](=O)[O-])c2)CC1`, the GI50 came to 7.84 µM in test [1]; 6.72 µM in test [2]; 6.72 µM in test [3]; 8.29 µM in test [4]; 5.6 µM in test [5]; 8.51 µM in test [6]. The figures for the GI50 in test [7] and in test [8] were 14.1 µM and 0.02 µM, respectively. Besides, the LC50 (50% cell kill) in test [1] is 49.3 µM. The concentration for total growth inhibition (TGI) in test [1] was determined as 24.7 µM; in test [2] it was 18.3 µM; in test [3], 38 µM; in test [4], 68.6 µM; in test [5] it was 20.7 µM; in test [6], 40.8 µM. Further, the TGI in test [7] was found to be 57.1 µM; in test [8], 0.56 µM. Besides, the CC50 in test [2] is 47.3 µM; in test [3], more than 100 µM; in test [4], more than 100 µM; in test [5] it was 52.5 µM; in test [6] it was more than 100 µM; in test [7], more than 100 µM. Also, the CC50 in test [8] was 12.6 µM.

Take `CC1=CC[C@@H]([C@@](C)(O)CCCC(C)(C)NC(=S)NN=C(c2ccccc2)c2ccccc2)CC1`: the GI50 in test [1] was more than 100 µM; in test [2], 36.7 µM; in test [3], 3.31 µM; in test [4] it was 13.5 µM; in test [5] it was more than 100 µM; in test [6] it was more than 100 µM. In addition, the results for the GI50 in test [7] and in test [8] were more than 100 µM and 1.94 µM, respectively. This molecule also gave an LC50 (50% cell kill) in test [1] of more than 100 µM. Further, the TGI in test [1], in test [2], in test [3], in test [4], in test [5] and in test [6] was more than 100 µM each time. For the same molecule, the TGI in test [7] is more than 100 µM; in test [8] it was 4.19 µM. Moreover, the CC50 in test [2], in test [3], in test [4], in test [5], in test [6] and in test [7] was more than 100 µM each time. The CC50 in test [8] was determined as 10.3 µM.

`CC1=CC[C@@H]([C@@](C)(O)CCCC(C)(C)NC(=S)N/N=C\c2ccc(N(C)C)cc2)CC1`: the GI50 in test [1] was more than 100 µM; in test [2], 14 µM; in test [3] it was 25.2 µM; in test [4], 19.6 µM; in test [5], 13.7 µM; in test [6] it was 3.6 µM. The GI50 was found to be 27.7 µM in test [7] and 0.08 µM in test [8]. Moreover, the LC50 (50% cell kill) in test [1] was more than 100 µM. The TGI in test [1], in test [2], in test [3], in test [4], in test [5] and in test [6] was more than 100 µM in each case. Besides, the TGI was more than 100 µM in test [7] and 42 µM in test [8]. For the same molecule, the CC50 in test [2], in test [3], in test [4], in test [5], in test [6] and in test [7] was more than 100 µM throughout. Further, the CC50 in test [8] was more than 100 µM.

`COc1ccc(/C=N\NC(=S)NC(C)(C)CCC[C@](C)(O)[C@@H]2CC=C(C)CC2)cc1`: the GI50 in test [1] came to 7.42 µM; in test [2] it was 6.5 µM; in test [3], 6.73 µM; in test [4] it was 5.1 µM; in test [5], 7.66 µM; in test [6] it was 6.5 µM. Also, the 50% growth inhibitory concentration (GI50) in test [7] worked out at 7.42 µM; in test [8] it was 0.22 µM. This molecule also gave an LC50 (50% cell kill) in test [1] of 48.5 µM. In addition, the TGI in test [1] is 22.1 µM; in test [2] it was 94.9 µM; in test [3] it was 57 µM; in test [4], more than 100 µM; in test [5] it was 76 µM; in test [6], 15.8 µM. In addition, the TGI in test [7] turned out to be 35.1 µM; in test [8], 34.9 µM. Moreover, the CC50 is more than 100 µM in test [2]; more than 100 µM in test [3]; more than 100 µM in test [4]; more than 100 µM in test [5]; 46.2 µM in test [6]; more than 100 µM in test [7]. The CC50 in test [8] was more than 100 µM.

The term GI50 denotes the concentration giving 50% growth inhibition. A high value points to lower sensitivity of the cells. The TGI is the concentration at which net growth stops. A higher TGI goes with lower sensitivity of the cells.
